Test results from ChEMBL document CHEMBL4364292, “Discovery of a Potent and Selective CCR4 Antagonist That Inhibits Treg Trafficking into the Tumor Microenvironment” (J Med Chem, 2019).
One block for each compound: values may come before it.

Assays:
[1] = Stability in human hepatocytes assessed as compound remaining incubated for 60 mins under shaking condition by LC-MS/MS analysis; format: ADME, cell-based, Hepatocyte; details: read-out: Stability
Method in brief: (§1)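 Human and rat hepatocytes exposed to compound; percent parent remaining reported.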

[2] = target: T1, C-C chemokine receptor type 4 (Homo sapiens, UniProt P51679); assay: Antagonist activity at human CCR4 expressed in rat chem-5 cells assessed as inhibition of CCL22-induced calcium flux measured at 2.5 secs time interval for 45 secs by fluorescence assay; format: functional, cell-based
T1 sequence (P51679 whole entry): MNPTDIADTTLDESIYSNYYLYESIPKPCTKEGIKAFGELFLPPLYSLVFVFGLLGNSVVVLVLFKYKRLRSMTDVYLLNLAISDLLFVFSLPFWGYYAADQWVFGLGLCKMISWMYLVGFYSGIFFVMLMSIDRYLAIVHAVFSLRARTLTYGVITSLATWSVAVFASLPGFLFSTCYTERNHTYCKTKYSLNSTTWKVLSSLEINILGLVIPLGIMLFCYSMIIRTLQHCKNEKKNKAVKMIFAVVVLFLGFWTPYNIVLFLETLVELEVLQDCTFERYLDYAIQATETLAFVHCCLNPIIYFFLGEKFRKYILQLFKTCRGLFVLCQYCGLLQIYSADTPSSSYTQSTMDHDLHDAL
Method in brief: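 Calcium flux functional readout of CCR4 antagonism, run without serum; IC50 reported.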

[3] = Stability in rat hepatocytes assessed as compound remaining incubated for 60 mins under shaking condition by LC-MS/MS analysis; format: ADME, cell-based, Hepatocyte; details: read-out: Stability; method in brief: as §1
[4] = Terminal half-life in cynomolgus monkey at 0.5 mg/kg, iv; format: ADME, organism-based, Macaca fascicularis; details: in vivo, read-out: beta t1/2 (converted)
Method in brief: (§2)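 Cross-species PK (dog, cynomolgus monkey): 0.5 mg/kg IV or 2 mg/kg PO; three animals per group.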

[5] = Terminal half-life in rat at 0.5 mg/kg, iv; format: ADME, organism-based; details: in vivo, read-out: beta t1/2 (converted)
[6] = Oral bioavailability in rat at 2 mg/kg, po; format: ADME, organism-based; details: in vivo
[7] = Volume of distribution at steady state in rat at 0.5 mg/kg, iv or 2 mg/kg, po; format: ADME, organism-based; details: in vivo, read-out: Vdss
Mus musculus [8] = assay: Inhibition of anti-CD3/CD28-stimulated B6-Foxp3 GFP positive mouse T-reg cell migration into tumor of mouse Pan02 cells implanted in C57BL/6 mouse assessed as decrease in number of GFP positive T-reg cells in tumor at 30 mg/kg, po qd treated 24 hrs prior to T-reg cell addition followed by compound dosing for subsequent 4 days and measured on day 6 by flow cytometry relative to control; format: functional; details: C57BL/6, Pan02, po
Method in brief: (§3)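 Pan02 pancreatic tumor-bearing mice dosed QD for 6 days at 10 or 30 mg/kg. GFP+ induced Treg, made from naive CD4+ T cells of Foxp3-GFP transgenic mice, injected 24 h after first dose. GFP+ Treg counted in tumor and spleen versus vehicle group; plasma level taken 24 h after last dose; one-way ANOVA.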

[9] = Volume of distribution at steady state in mouse; format: ADME, organism-based; details: in vivo, read-out: Vdss
Cytochrome P450 1A2 = target: T2, Cytochrome P450 1A2 (Homo sapiens, UniProt P05177); assay: Inhibition of CYP1A2 (unknown origin); format: ADME
T2 sequence (P05177 whole entry): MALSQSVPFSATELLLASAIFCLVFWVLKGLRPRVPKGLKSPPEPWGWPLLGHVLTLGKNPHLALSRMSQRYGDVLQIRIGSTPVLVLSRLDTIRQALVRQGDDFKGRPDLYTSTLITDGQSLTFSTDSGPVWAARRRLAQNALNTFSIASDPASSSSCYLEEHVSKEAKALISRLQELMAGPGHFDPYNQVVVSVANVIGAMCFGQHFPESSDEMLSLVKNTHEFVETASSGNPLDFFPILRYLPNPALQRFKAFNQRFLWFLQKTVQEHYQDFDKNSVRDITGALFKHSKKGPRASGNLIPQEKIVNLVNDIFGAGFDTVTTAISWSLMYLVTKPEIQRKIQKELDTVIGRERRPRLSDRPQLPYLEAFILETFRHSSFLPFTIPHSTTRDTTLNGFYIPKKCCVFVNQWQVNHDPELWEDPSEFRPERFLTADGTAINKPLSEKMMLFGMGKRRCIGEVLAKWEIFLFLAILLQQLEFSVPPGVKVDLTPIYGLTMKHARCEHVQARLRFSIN
Method in brief: (§4)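 CYP inhibition tested against 1A2, 2C9, 2C19, 2D6 and 3A4; IC50 in μM.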

[10] = Oral bioavailability in cynomolgus monkey at 2 mg/kg, po; format: ADME, organism-based, Macaca fascicularis; details: in vivo; method in brief: as §2
[11] = Half-life in mouse; format: ADME, organism-based; details: in vivo
[12] = Hepatic clearance in dog at 0.5 mg/kg, iv or 2 mg/kg, po; format: ADME, organism-based, Canis lupus familiaris; details: in vivo; method in brief: as §2
[13] = Hepatic clearance in rat at 0.5 mg/kg, iv or 2 mg/kg, po; format: ADME, organism-based; details: in vivo
[14] = Hepatic clearance in cynomolgus monkey at 0.5 mg/kg, iv or 2 mg/kg, po; format: ADME, organism-based, Macaca fascicularis; details: in vivo; method in brief: as §2
Cytochrome P450 3A4 = Cytochrome P450 3A4 (Homo sapiens, UniProt P08684); assay: Inhibition of CYP3A4 (unknown origin); format: ADME; method in brief: as §4
[15] = Oral bioavailability in dog at 2 mg/kg, po; format: ADME, organism-based, Canis lupus familiaris; details: in vivo; method in brief: as §2
[16] = AUC(0 to infinity) in rat at 2 mg/kg, po; format: ADME, organism-based; set-up: dose 2 mg/kg, route oral, time infinity; details: in vivo
[17] = Clearance in mouse; format: ADME, organism-based; details: in vivo
Mus musculus [18] = assay: Inhibition of anti-CD3/CD28-stimulated B6-Foxp3 GFP positive mouse T-reg cell migration into tumor of mouse Pan02 cells implanted in po dosed C57BL/6 mouse assessed as decrease in number of GFP positive T-reg cells in tumor treated 24 hrs prior to T-reg cell addition followed by daily compound dosing for subsequent 4 days and measured on day 6 by flow cytometry; format: functional, organism-based; method in brief: as §3
Cytochrome P450 2C9 = Cytochrome P450 2C9 (Homo sapiens, UniProt P11712); assay: Inhibition of CYP2C9 (unknown origin); format: ADME; method in brief: as §4
Cytochrome P450 2D6 = Cytochrome P450 2D6 (Homo sapiens, UniProt P10635); assay: Inhibition of CYP2D6 (unknown origin); format: ADME; method in brief: as §4
[19] = Terminal half-life in dog at 0.5 mg/kg, iv; format: ADME, organism-based, Canis lupus familiaris; details: in vivo, read-out: beta t1/2 (converted); method in brief: as §2
[20] = Bioavailability in mouse; format: ADME, organism-based; details: in vivo
[21] = Terminal half-life in rat at 0.5 mg/kg, iv or 2 mg/kg, po; format: ADME, organism-based; details: in vivo, read-out: beta t1/2 (converted)
Cytochrome P450 2C19 = Cytochrome P450 2C19 (Homo sapiens, UniProt P33261); assay: Inhibition of CYP2C19 (unknown origin); format: ADME; method in brief: as §4
[22] = Hepatic clearance in rat at 0.5 mg/kg, iv; format: ADME, organism-based; details: in vivo
[23] = AUCinfinity in rat at 0.5 mg/kg, iv; format: ADME, organism-based; set-up: dose 0.5 mg/kg, route intravenous, time infinity; details: in vivo
[24] = Bioavailability in rat; format: ADME, organism-based; details: in vivo

Cytochrome P450 2C9, sequence (P11712 whole entry): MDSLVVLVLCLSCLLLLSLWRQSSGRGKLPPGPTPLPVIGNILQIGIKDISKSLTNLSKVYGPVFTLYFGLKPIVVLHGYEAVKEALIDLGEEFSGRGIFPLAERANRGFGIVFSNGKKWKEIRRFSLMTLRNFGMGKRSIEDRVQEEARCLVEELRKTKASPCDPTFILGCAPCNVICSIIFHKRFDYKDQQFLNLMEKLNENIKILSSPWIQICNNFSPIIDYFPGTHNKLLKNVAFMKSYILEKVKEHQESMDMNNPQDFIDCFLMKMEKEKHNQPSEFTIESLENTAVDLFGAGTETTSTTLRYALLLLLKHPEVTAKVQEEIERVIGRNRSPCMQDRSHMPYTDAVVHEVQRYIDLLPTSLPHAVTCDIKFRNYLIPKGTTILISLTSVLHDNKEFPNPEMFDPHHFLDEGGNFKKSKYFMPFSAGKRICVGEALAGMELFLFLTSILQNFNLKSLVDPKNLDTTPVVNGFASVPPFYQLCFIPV
Cytochrome P450 2D6, sequence (P10635 whole entry): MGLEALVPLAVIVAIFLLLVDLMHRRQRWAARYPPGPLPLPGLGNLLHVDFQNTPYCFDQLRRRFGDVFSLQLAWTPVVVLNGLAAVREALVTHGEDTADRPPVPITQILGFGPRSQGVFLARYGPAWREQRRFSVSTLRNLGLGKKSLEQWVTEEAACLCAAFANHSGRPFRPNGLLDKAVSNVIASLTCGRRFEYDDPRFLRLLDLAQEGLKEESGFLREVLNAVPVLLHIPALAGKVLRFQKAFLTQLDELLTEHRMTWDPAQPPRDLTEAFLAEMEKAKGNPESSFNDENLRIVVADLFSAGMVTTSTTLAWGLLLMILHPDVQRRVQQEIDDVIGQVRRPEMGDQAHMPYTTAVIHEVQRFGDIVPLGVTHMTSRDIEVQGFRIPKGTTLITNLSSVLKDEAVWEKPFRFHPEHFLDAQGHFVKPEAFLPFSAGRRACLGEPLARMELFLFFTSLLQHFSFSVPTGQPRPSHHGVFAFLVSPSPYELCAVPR
Cytochrome P450 3A4, sequence (P08684 whole entry): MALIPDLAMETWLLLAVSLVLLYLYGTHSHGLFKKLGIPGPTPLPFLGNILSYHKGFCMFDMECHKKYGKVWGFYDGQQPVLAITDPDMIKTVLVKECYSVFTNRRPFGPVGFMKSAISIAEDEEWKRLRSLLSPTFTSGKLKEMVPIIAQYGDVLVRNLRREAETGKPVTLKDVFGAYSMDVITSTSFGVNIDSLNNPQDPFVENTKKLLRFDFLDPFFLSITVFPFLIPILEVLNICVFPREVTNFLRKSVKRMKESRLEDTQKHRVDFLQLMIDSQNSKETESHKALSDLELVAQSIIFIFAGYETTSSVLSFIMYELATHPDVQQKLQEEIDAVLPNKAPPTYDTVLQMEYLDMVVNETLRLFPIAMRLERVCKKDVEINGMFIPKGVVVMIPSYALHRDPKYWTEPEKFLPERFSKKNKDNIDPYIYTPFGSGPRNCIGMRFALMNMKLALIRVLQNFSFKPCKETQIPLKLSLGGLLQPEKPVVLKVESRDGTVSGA
Cytochrome P450 2C19, sequence (P33261 whole entry): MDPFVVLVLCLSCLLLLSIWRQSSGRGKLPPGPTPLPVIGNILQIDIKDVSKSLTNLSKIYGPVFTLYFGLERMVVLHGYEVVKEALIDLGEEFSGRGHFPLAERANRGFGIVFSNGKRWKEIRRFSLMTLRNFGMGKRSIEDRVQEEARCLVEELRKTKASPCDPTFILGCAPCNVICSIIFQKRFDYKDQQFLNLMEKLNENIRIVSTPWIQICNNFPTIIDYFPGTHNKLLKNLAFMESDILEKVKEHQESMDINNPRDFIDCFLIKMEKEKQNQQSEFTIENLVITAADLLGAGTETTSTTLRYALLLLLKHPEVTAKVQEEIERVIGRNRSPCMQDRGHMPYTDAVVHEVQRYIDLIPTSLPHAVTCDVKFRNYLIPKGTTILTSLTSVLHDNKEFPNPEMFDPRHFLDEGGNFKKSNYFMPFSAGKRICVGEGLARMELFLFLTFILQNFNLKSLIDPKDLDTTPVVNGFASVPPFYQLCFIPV

remaining at 1 h [1]: 100% | IC50 [2]: 229 nM | remaining at 1 h [3]: 100%
SMILES: C[C@@H]1CC(c2cnc3c(C#N)nn([C@H](C)c4ccc(Cl)cc4Cl)c3n2)=CC[C@@H]1N1CCC[C@H]1CN

half-life [4]: 9.9 h | half-life [5]: 2.2 h | bioavailability [6]: 28% | Vd [7]: 9.8 L/kg | Vd [9]: 5.7 L/kg | IC50 (Cytochrome P450 1A2): > 10000 nM | remaining at 1 h [1]: 81% | IC50 [2]: 40 nM | bioavailability [10]: 30% | half-life [11]: 7.6 h | CLH [12]: 10.7 mL/min/kg | CLH [13]: 74.7 mL/min/kg | CLH [14]: 11.3 mL/min/kg | remaining at 1 h [3]: 32% | IC50 (Cytochrome P450 3A4): > 10000 nM | bioavailability [15]: 75% | AUC(0-inf) [16]: 125 ng·h/mL | clearance [17]: 12 mL/min/kg | IC50 (Cytochrome P450 2C9): > 10000 nM | IC50 (Cytochrome P450 2D6): > 10000 nM | half-life [19]: 16.4 h | bioavailability [20]: 26% | half-life [21]: 4.1 h | IC50 (Cytochrome P450 2C19): > 10000 nM
SMILES: C[C@@H]1CC(c2cnc3c(C#N)nn([C@H](C)c4ccc(Cl)cc4Cl)c3n2)=CC[C@@H]1N1CCC[C@H]1CO
inhibition in vivo at 30 mg/kg (Mus musculus [8]): 100% | inhibition (Mus musculus [18]): Dose-dependent effect

CLH [22]: 56.7 mL/min/kg | IC50 [2]: 837 nM | AUC(0-inf) [23]: 148 ng·h/mL
SMILES: CC1CN(c2cnc3c(C(F)(F)F)nn(C(C)c4ccc(Cl)cc4Cl)c3n2)CCC1N1CCCCC1 (stereo not given)

CLH [22]: 101.7 mL/min/kg | IC50 [2]: 228 nM | AUC(0-inf) [23]: 82 ng·h/mL
SMILES: CC1CN(c2cnc3c(C(N)=O)nn(C(C)c4ccc(Cl)cc4Cl)c3n2)CCC1N1CCCCC1 (stereo not given)

IC50 [2]: 384 nM
SMILES: C[C@@H]1CC(c2cnc3c(C#N)nn([C@H](C)c4ccc(Cl)cc4Cl)c3n2)=CC[C@@H]1N1CCC[C@H]1C(C)(C)O

IC50 [2]: 54 nM | bioavailability [24]: 7%
SMILES: C[C@@H](Nc1cncc(C2=CCN(C(=O)[C@H]3CCCCN3)CC2)n1)c1ccc(Cl)cc1Cl

IC50 [2]: 275 nM | bioavailability [24]: 25%
SMILES: CC(c1ccc(Cl)cc1Cl)n1ncc2ncc(C3=CCN(C(=O)[C@H]4CCCCN4)CC3)nc21 (stereo not given in full)

IC50 [2]: 37 nM
SMILES: Cc1nn([C@H](C)c2ccc(Cl)cc2Cl)c2nc(N3CC[C@H](N4CCC[C@H]4CCC(N)=O)[C@H](C)C3)cnc12

CLH [22]: 121.7 mL/min/kg | IC50 [2]: 238 nM | AUC(0-inf) [23]: 68 ng·h/mL
SMILES: CC1CN(c2cnc3cnn(C(C)c4ccc(Cl)cc4Cl)c3n2)CCC1N1CCCCC1 (stereo not given)

remaining at 1 h [1]: 99% | IC50 [2]: 36 nM | remaining at 1 h [3]: 35%
SMILES: Cc1nn([C@H](C)c2ccc(Cl)cc2Cl)c2nc(C3=CC[C@H](N4CCC[C@H]4CO)[C@H](C)C3)cnc12

IC50 [2]: 47 nM
SMILES: Cc1nn([C@H](C)c2ccc(Cl)cc2Cl)c2nc(N3CC[C@H](N4CCC[C@H]4C)[C@H](C)C3)cnc12

IC50 [2]: 172 nM
SMILES: Cc1nn([C@H](C)c2ccc(Cl)cc2Cl)c2nc(N3CC[C@H](N4CCC[C@@H]4C)[C@H](C)C3)cnc12

IC50 [2]: 2580 nM
SMILES: CC(c1ccc(Cl)cc1Cl)n1ncc2ncc(N3CCC(N4CCCCC4)CC3)nc21 (stereo not given)
